A short description of series [1]: Drug metabolism in C57BL/6 mouse plasma assessed as hydrolysis metabolite formation at 40 mg/kg, po administered via gavage by LC-MS/MS analysis. Type of series: ADME, organism-based. As to conditions: in vivo.
For series [2], the system named is Lewis lung carcinoma cell line. Put plainly: Induction of apoptosis in mouse LL/2 cells assessed as early apoptotic cells at 4 uM after 24 hrs by Annexin V/propidium iodide staining-based flow cytometric analysis (reference value: 1.8%). Type of series: functional. A general note: In flow cytometry, cells or beads pass a laser one at a time.
Series [3] can be described thus: Drug metabolism in C57BL/6 mouse liver assessed as hydroxylated metabolite formation at 40 mg/kg, po administered via gavage by LC-MS/MS analysis. Type of series: ADME, organism-based. The following applies: in vivo.
The test system of series [4] is Lewis lung carcinoma cell line. Description: Cytotoxicity against mouse LL/2 cells at 4 uM after 72 hrs in presence of paclitaxel by MTT assay relative to control. Type of series: functional. The procedure, abridged: (§1)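 Mouse LL/2 cells treated with inhibitor alone or combined with paclitaxel for 3 days. Viability measured by MTT assay relative to untreated control.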

Series [5] in a line: Drug uptake in C57BL/6 mouse liver at 40 mg/kg, po administered via gavage by LC-MS/MS analysis. Type of series: ADME, organism-based. The following applies: in vivo.
The nature of series [6]: Drug uptake in C57BL/6 mouse lung at 40 mg/kg, po administered via gavage by LC-MS/MS analysis. Type of series: ADME, organism-based. The following applies: in vivo.
Series [7] concerns Lewis lung carcinoma cell line. Description: Induction of apoptosis in mouse LL/2 cells assessed as viable cells at 4 uM after 24 hrs by Annexin V/propidium iodide staining-based flow cytometric analysis (reference value: 82.3%). Type of series: functional.
The nature of series [8]: Ratio of AUC (0 to 24 hrs) in lung to plasma of C57BL/6 mouse at 40 mg/kg, po administered via gavage by LC-MS/MS analysis. As to conditions: read-out: Ratio AUC. Type of series: ADME, organism-based.
Series [9] in a line: Ratio of compound AUC (0 to 24 hrs) to ACY-1215 AUC (0 to 24 hrs) in C57BL/6 mouse plasma at 40 mg/kg, po administered via gavage by LC-MS/MS analysis. The following applies: in vivo. Type of series: ADME, organism-based.
Series [10] has as its system Lewis lung carcinoma cell line. Put plainly: Induction of apoptosis in mouse LL/2 cells assessed as necrotic cells at 4 uM after 24 hrs by Annexin V/propidium iodide staining-based flow cytometric analysis (reference value: 7.3%). Type of series: functional.
Series [11] has as its system Lewis lung carcinoma cell line. Description: Induction of apoptosis in mouse LL/2 cells assessed as viable cells at 4 uM after 24 hrs in presence of paclitaxel by Annexin V/propidium iodide staining-based flow cytometric analysis (reference value: 82.3%). Type of series: functional.
Series [12] deals with Lewis lung carcinoma cell line. Put plainly: Cytotoxicity against mouse LL/2 cells at 4 uM after 72 hrs by MTT assay relative to control. Type of series: functional. The procedure, abridged:
as §1
Background: Formazan colour is commonly taken as a measure of viable cells.

Series [13] in a line: Ratio of compound AUC (0 to 24 hrs) to ACY-1215 AUC (0 to 24 hrs) in C57BL/6 mouse kidney at 40 mg/kg, po administered via gavage by LC-MS/MS analysis. As to conditions: in vivo. Type of series: ADME, organism-based.
Series [14] is described as follows: Drug uptake in C57BL/6 mouse lung at 40 mg/kg, po administered via gavage co-administered with paclitaxel at 10 mg/kg, ip by LC-MS/MS analysis. Type of series: ADME, organism-based. The following applies: in vivo.
A short description of series [15]: AUC (0 to 24 hrs) in C57BL/6 mouse plasma at 40 mg/kg, po administered via gavage by LC-MS/MS analysis. As to conditions: in vivo. Type of series: ADME, organism-based. Details: time < 24 hr, dose 40 mg/kg, route oral.
The nature of series [16]: AUC (0 to 24 hrs) in C57BL/6 mouse lung at 40 mg/kg, po administered via gavage by LC-MS/MS analysis. Type of series: ADME, organism-based. Details: time < 24 hr, dose 40 mg/kg, route oral. The following applies: in vivo.

Consider `O=C(NO)c1ccc(Cn2c(=O)n(CCc3ccccc3)c(=O)c3ccccc32)cc1`, for which the figures for the Drug metabolism entry in [1] and in series [3] were “Metabolite_Detected” and “Metabolite_Notdetected”, respectively. Further, the Activity is given as 1.5% in [2]; 80 - 90% in series [4]; 85.8% in series [7]; 2.3% in series [10]; 64.8% in series [11]; 10% in series [12]. Moreover, the Drug uptake in [5] is 782 ng/g; in series [6] it was 212 ng/g; in series [14] it was 331 ng/g. Besides, in [8], the Kp stood at 18.8. For the same compound, the “Ratio AUC” value in series [9] worked out at 0.2; in [13], 0.8. The AUC in series [15] stood at 71 ng·h/g; in series [16], 1335 ng·h/g.

The record behind these values is ChEMBL document CHEMBL4330076, “Quinazolin-2,4-dione-Based Hydroxamic Acids as Selective Histone Deacetylase-6 Inhibitors for Treatment of Non-Small Cell Lung Cancer” (J Med Chem, 2019).
